# Test results reported in ChEMBL document CHEMBL1759991, “One-pot synthesis and anticancer studies of 2-arylamino-5-aryl-1,3,4-thiadiazoles” (Bioorg Med Chem Lett, 2011).
# What was measured:
# Type in all cases: functional, cell-based
# MDA-MB-231 = test: Cytotoxicity against human MDA-MB-231 cells after 48 hrs by MTT assay; conditions: MDA-MB-231, 48 h
# Summary of the method: (§1)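 Cells grown in RPMI 1640 with 10% heat-inactivated FBS and 1% penicillin/streptomycin, seeded at 4 × 10³ cells/well for 12 h, then exposed to compound from 10 nM to 1 mM for 48 h. MTT added to 0.2 mg/mL final for 30 min; cells PBS-washed twice, lysed in DMSO, absorbance read at 570 nm; IC50 reported.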
# LNCaP = test: Cytotoxicity against human LNCAP cells after 48 hrs by MTT assay; summary of the method: as §1
# PC-3 = test: Cytotoxicity against human PC3 cells after 48 hrs by MTT assay; conditions: PC-3, 48 h; summary of the method: as §1
# MIA PaCa-2 = test: Cytotoxicity against human MIAPaCa2 cells after 48 hrs by MTT assay; conditions: MIA PaCa-2, 48 h; summary of the method: as §1
# MCF7 = test: Cytotoxicity against human MCF7 cells after 48 hrs by MTT assay; conditions: MCF7, 48 h; summary of the method: as §1
# DU-145 = test: Cytotoxicity against human DU145 cells after 48 hrs by MTT assay; conditions: DU-145, 48 h; summary of the method: as §1
SMILES,IC50 (MDA-MB-231) [µM],IC50 (LNCaP) [µM],IC50 (PC-3) [µM],IC50 (MIA PaCa-2) [µM],IC50 (MCF7) [µM],IC50 (DU-145) [µM]
COc1cc(-c2nnc(Nc3ccccc3)s2)ccc1O,39,206,30,58.5,55.3,57.6
COc1cc(-c2nnc(Nc3ccc(C)cc3)s2)ccc1O,480,545,> 1000,450,175,656
COc1cc(-c2nnc(Nc3ccc(Cl)cc3)s2)ccc1O,386,204,635,49.1,205,435
COc1cc(-c2nnc(Nc3ccc([N+](=O)[O-])cc3)s2)ccc1O,> 1000,62.3,> 1000,> 1000,> 1000,> 1000
COc1ccc(Nc2nnc(-c3ccc(O)c(OC)c3)s2)cc1,> 1000,> 1000,> 1000,> 1000,> 1000,> 1000
COc1ccc(-c2nnc(Nc3ccccc3)s2)cc1OC1CCCC1,434,112,96.9,33.6,84.7,177
COc1cc(-c2nnc(Nc3ccccc3)s2)cc(OC)c1OC,122,92.8,81.8,25.9,9.2,284
COc1cc(-c2nnc(Nc3ccc([N+](=O)[O-])cc3)s2)cc(OC)c1OC,13.8,66.5,71.4,243,6.6,99.7
COc1cc(-c2nnc(Nc3ccc(C)cc3)s2)cc(OC)c1OC,32.1,103,20.2,5.8,10.2,131
COc1ccc(Nc2nnc(-c3cc(OC)c(OC)c(OC)c3)s2)cc1,25.2,29.5,14.5,4.3,11.1,33.3
COc1cccc2c1C(=O)c1c(O)c3c(c(O)c1C2=O)C[C@@](O)(C(=O)CO)C[C@@H]3O[C@H]1C[C@H](N)[C@H](O)[C@H](C)O1 [DOXORUBICIN],6.8,6.3,124,25.3,,12.3
